# Bim-Mcl-1 = human Bim-Mcl-1 interaction inhibition; Q07820; inhibition, % at 10 µM; AID 1009; 190,000 compounds, 0.1% hits; Bead-based flow cytometry, Bim peptide-Mcl-1 binding; in the data active means inhibition above about 40%;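 further: 0% = no compound tracer wells and 100% = peptide blocker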
# Mcl1 Bid PPI = disrupts binding of human Mcl-1 to Bid peptide | Q07820 | TR-FRET Mcl-1/Bid-Dy647 peptide binding, 1536-well | inhibition, % at 21.7 µM | 220,000 compounds, 0.97% hits | AID 1021;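 active means compounds that cut the binding signal by more than half at the single screening dose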;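 further: His-tagged Mcl-1 with europium anti-His antibody binding Bid BH3 peptide; 0% = Mcl-1 plus peptide wells and 100% = peptide-only wells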
# MCL1 BIM primary = inhibitors of human MCL1 binding to BIM-BH3 peptide; 320,000 compounds, 0.68% hits; AID 2057; GST-MCL1 / FITC-Bim-BH3 fluorescence polarization; inhibition, % at 10.9 µM; Q07820;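 active means inhibition above the mean inhibition of all tested compounds plus 3 SD, set per campaign, cut at about 40% in these data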;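 further: 0% = DMSO wells and 100% = unlabeled Bim-BH3 peptide control; higher means more loss of mP so more displacement of Bim peptide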
# T cell modulator = T cell immune modulation candidate. 2C CD8+ T cell-vesicle binding, flow cytometry; hits give low values. response (vesicle binding), % at 7 µM. 330,000 compounds, 0.068% hits. AID 2052;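 active means response, share of CD8 T cells binding vesicles, and their 90th percentile fluorescence all below set limits, cut at about 80% in these data, passing the limit was not always enough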;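 further: values below 100% mean blocked vesicle binding to the CD8+ T cells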
#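 System: murine 2C transgenic CD8+ T lymphocytes; also added: QL9-loaded Drosophila micro-vesicles; times: binding 1.5 h at 37 °C; measured by: flow cytometry, PE anti-B7-1 (FL2) versus Alexa647 anti-CD8 (FL8), PFA-fixed; control set: Peptide-free naked vesicles (low) and QL9 vesicles with 0.7% DMSO vehicle (high)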
# DSG3 Ab inh = human desmoglein-3 autoantibody binding inhibition | DSG3-coupled beads, scFv-anti-DSG3-GFP binding, flow cytometry; hits give low values | binding (percent of control), % at 10 µM | 310,000 compounds, 0.48% hits;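 active means binding more than 3 SD below its plate's average and above zero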;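 further: hits lower antibody fragment binding to DSG3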
# Target sequence (P32926 whole entry, looked up, the tested form may be a part): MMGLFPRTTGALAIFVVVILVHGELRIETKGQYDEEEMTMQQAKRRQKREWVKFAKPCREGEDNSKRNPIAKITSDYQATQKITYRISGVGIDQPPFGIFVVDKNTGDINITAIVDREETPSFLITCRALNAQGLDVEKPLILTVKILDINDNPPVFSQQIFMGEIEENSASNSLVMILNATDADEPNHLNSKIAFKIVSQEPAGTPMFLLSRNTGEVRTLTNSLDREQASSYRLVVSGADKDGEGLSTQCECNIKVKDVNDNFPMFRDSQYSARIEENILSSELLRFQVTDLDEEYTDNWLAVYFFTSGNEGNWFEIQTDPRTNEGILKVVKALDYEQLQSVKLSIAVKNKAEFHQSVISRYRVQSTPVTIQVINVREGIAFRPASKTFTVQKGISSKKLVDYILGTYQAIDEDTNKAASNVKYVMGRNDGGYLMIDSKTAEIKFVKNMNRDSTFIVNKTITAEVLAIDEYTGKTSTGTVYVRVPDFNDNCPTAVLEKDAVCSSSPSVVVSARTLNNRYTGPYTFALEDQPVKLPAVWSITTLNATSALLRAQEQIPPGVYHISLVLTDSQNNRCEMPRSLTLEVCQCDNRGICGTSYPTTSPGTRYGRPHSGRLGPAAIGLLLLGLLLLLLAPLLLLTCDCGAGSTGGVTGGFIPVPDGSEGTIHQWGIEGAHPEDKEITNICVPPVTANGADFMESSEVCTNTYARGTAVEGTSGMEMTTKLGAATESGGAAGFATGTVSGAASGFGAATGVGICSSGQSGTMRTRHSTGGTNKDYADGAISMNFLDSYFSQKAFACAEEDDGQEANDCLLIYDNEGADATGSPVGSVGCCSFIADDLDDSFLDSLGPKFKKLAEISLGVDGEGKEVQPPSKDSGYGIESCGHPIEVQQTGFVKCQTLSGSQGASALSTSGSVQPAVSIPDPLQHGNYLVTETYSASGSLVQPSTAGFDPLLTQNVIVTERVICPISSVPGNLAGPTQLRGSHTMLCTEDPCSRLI
# Mcl1-Noxa inh = disrupts binding of human Mcl-1 to Noxa peptide; TR-FRET Mcl-1/Noxa peptide binding, 2 h; AID 1022; inhibition, % at 21.7 µM; Q07820; 220,000 compounds, 1.5% hits;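 active means compounds that cut the protein-peptide binding signal by more than 50% relative to plate controls in a single-dose test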;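 further: His-tagged Mcl-1 with rhodamine Noxa BH3 peptide and terbium anti-His antibody; 0% = Mcl-1 plus Noxa peptide wells and 100% = peptide-only wells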
# Bcl-xL conf = counter-screen for MCL1 inhibitors: confirmation of human Bcl-xL inhibitors | shares compounds with MCL1 BIM primary | GST-Bcl-xL / FITC-Bim BH3 peptide FP binding | inhibition, % at 10.9 µM | 1,700 compounds, 54% hits | AID 2166;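 active means inhibition above a cutoff equal to the mean inhibition of all tested compounds plus 3 SD, cut at about 30% in these data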;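 further: 0% = DMSO wells and 100% = unlabeled Bim BH3 control peptide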
# MCL1 BIM confirm = MCL1-BIM-BH3 interaction inhibition, confirmation. shares compounds with MCL1 BIM primary. GST-MCL1 / FITC-Bim-BH3 fluorescence polarization. inhibition, % at 10.9 µM. 1,700 compounds, 61% hits. AID 2168;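 active means inhibition above the average of all tested compounds plus 3 SD, cut at about 40% in these data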;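 further: 0% = DMSO wells and 100% = unlabeled Bim-BH3 control peptide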
# Starred values were filed as active, the others as inactive; i = inactive; u = inconclusive; x = no result given; + = active, no number. This is a sample that favours compounds with a hit; in the whole collection about 2.3% have one here.
SMILES,Bim-Mcl-1,Mcl1 Bid PPI,MCL1 BIM primary,T cell modulator,DSG3 Ab inh,Mcl1-Noxa inh,Bcl-xL conf,MCL1 BIM confirm
CCNc1ccc2noc3c2c1C(=O)c1ccccc1-3,2.0,87.5*,+,534.9,30.5*,-238.9,184.2*,+
COc1ccc(/C=c2\s/c(=C/C(=O)c3ccc(C)cc3)[nH]c2=O)c(OC)c1,0.0,-21.5,105.4*,i,86.8,9.1,87.5*,97.3*
Cc1ccnc(NC(c2cccnc2)c2ccc3cccnc3c2O)c1 (stereo not given),0.0,-13.8,0.9,137.6,103.9,41.2,x,x
O=C(NCc1ccc(Cl)cc1)c1ccc(CNc2c(N3CCOCC3)c(=O)c2=O)cc1,x,6.1,4.9,153.9,92.5,-6.4,x,x
O=C1C=C(c2c(O)ccc3ccccc23)c2ccccc2C1=O,x,x,x,x,128.0,x,x,x
Cc1ccc(O)c(NC(=O)c2noc3c2CCc2ccccc2-3)c1,-2.0,4.7,-8.6,133.2,99.6,4.8,x,x
Oc1ccc(/C=N/N2CCCCC2)c(O)c1O,x,x,53.6*,124.9,113.6,x,12.4,5.6
O=C(CN1C(=O)/C(=C/c2ccco2)SC1=S)Nc1ccc(C(=O)O)c(O)c1,x,x,72.9*,519.7,95.4,x,29.7,48.3*
Nc1c(C(=O)N/N=C/c2cccnc2)oc2nc(-c3ccccc3)cc(-c3ccco3)c12,x,13.0,-37.7,217.0,91.6,39.8,x,x
ClCc1nc2ccccc2n1Cc1ccccc1,x,x,159.7*,303.5,281.0,x,53.9*,79.0*
CCC(C)[C@H](NC(=O)C1CC(=O)N(c2ccc3c(c2)OCO3)C1)C(=O)NC1CCCCC1 (stereo not given in full),x,x,59.6*,463.1,106.4,x,59.6*,77.7*
O=C(C[C@H]1C(=O)N(CCc2ccccc2)C[C@@H]1Cc1ccccc1)Nc1ccccc1,x,x,6.6,459.4,103.8,x,x,x
COc1cc(NC(=O)Cn2cnc3c(SC)nc(N)nc32)cc(OC)c1OC,x,x,x,259.4,101.0,x,x,x
COc1ccc(CCNc2nc3ccccc3n3nnnc23)cc1OC,3.0,-2.7,54.8*,356.8,102.2,20.3,28.6,29.6
CC(/C=C1\SC(=Nc2cccnc2)NC1=O)=C\c1ccccc1,x,7.7,-15.0,i,100.5,18.9,x,x
C=CCn1c(=O)/c(=C/c2cc(OC)c(OC)c(OC)c2)s/c1=C(/C#N)c1nc2ccccc2n1C,-1.0,-6.8,123.4*,i,100.7,19.1,144.6*,169.2*
COc1cc2c(ccc3cc(OC)c(OC)c(O)c32)cc1O,x,-21.3,78.2*,684.7,93.4,107.3*,29.2,82.3*
N#Cc1c(SCc2ccc(Cl)cc2)sc(C(=O)c2ccccc2)c1N,5.0,-21.4,-11.0,348.3,u,20.3,x,x
CC(C)CNC(=O)NC(=O)COc1ncnc2sccc12,1.0,-15.1,53.9*,199.3,103.4,-54.5,8.9,14.4
N#CCSc1nc2cc(C(=O)N3CCCC3)ccc2c(=O)n1Cc1ccccc1,15.0,17.7,3.7,213.9,94.9,19.2,x,x
COc1cc(/C=C2\Oc3cc(O)ccc3C2=O)ccc1O,x,-83.4,2.0,469.1,100.9,35.6,x,x
CC(=O)c1c(Cl)nc2cccc3c2c1-c1ccccc1C3=O,x,x,59.5*,321.0,98.0,x,39.9*,36.9
CCc1cc(=O)oc2cc(C)c(CN3CCCC(C)C3)c(O)c12 (stereo not given),1.0,92.9*,46.6*,252.7,99.7,52.1*,24.9,18.2
Cc1ccc(S(=O)(=O)N(CC(=O)Nc2ccc(C)cc2C)C(=O)N2CCN(C)CC2)cc1,x,x,0.2,151.3,95.0,x,x,x
COc1ccc(OC)c(-c2c3cc(O)c(=O)cc-3oc3cc(O)c(O)cc23)c1,-116.0,-1.0,118.4*,706.9,85.4,90.9*,120.3*,133.4*
SMILES,Bim-Mcl-1,Mcl1 Bid PPI,MCL1 BIM primary,T cell modulator,DSG3 Ab inh,Mcl1-Noxa inh,Bcl-xL conf,MCL1 BIM confirm
CCc1ccc[n+](-c2[nH]c(=O)sc2/C=N/NC([S-])=Nc2ccccc2)c1,-7.0,-23.6,144.1*,0.0,99.4,47.3,154.4*,185.3*
Nc1cccc(N2C(=O)c3cccc4c(N)ccc(c34)C2=O)c1,x,x,+,150.2,99.7,x,+,+
C=CCOc1ccc(/C=C2\SC(=Nc3cccnc3)NC2=O)cc1,x,-4.4,64.0*,513.1,108.8,36.7,65.2*,74.0*
Cc1ccc(C(=O)NCC(=O)NCC(=O)OCC(=O)c2ccc(Br)cc2)cc1,3.0,-39.9,54.0*,162.0,103.1,-16.8,1.7,1.8
CCN(CC)C(=O)C1=C(C)N(Cc2ccc(OC)cc2)C(=O)C(CC(=O)NCC2CCCCC2)C1 (stereo not given),x,x,x,x,101.9,x,x,x
NS(=O)(=O)c1cc(C(=O)NC2CCSc3ccccc32)ccc1Cl (stereo not given),x,x,79.1*,363.2,110.2,x,29.6,70.2*
O=Cc1c(Sc2ccccc2)nc2ccccn2c1=O,0.0,-21.5,7.9,456.5,91.1,-12.1,x,x
CC(=O)N1c2ccccc2C(=O)C1N1CCCCC1 (stereo not given),-5.0,-6.4,68.9*,305.9,108.8,-18.5,51.8*,63.5*
N#CCc1cnc2ccccc2n1,x,-17.1,76.4*,214.0,112.9,2.6,6.7,1.7
COc1ccc(Nc2cc(C)nc3nc(C)nn23)c(OC)c1,0.0,5.0,3.3,305.5,106.2,-16.9,x,x
CCN(c1ccccc1)S(=O)(=O)c1cc(C(=O)NCC(c2ccc(OC)cc2)N(C)C)ccc1C (stereo not given),x,x,x,x,105.6,x,x,x
Cc1cc(C)cc(NS(=O)(=O)c2ccc3[nH]cc(C(=O)NCc4ccco4)c(=O)c3c2)c1,-2.0,5.1,3.6,964.3,102.8,32.4,x,x
CC(C)(C)c1cc[n+](-c2[nH]c(=O)sc2/C=N/NC(=O)c2ccccc2[O-])cc1,x,x,126.1*,205.7,104.7,x,84.3*,128.7*
COc1ccc(NC(=O)CSc2nnc3n2CCCCC3)cc1OC,x,x,x,x,91.3,x,x,x
CCCOc1ccc(/C(O)=C2/C(=O)C(=O)N(c3cc(C)on3)C2c2ccc(C(=O)OC)cc2)cc1 (stereo not given),-2.0,-39.1,-6.2,338.4,u,2.6,x,x
CCOC(=O)c1ccc2c(c1)C1C=CCC1C(C(=O)OCC)N2 (stereo not given),x,x,22.2,225.0,92.3,x,x,x
O=c1[nH]c(S)c(/C=C2\C=Nc3ccccc32)s1,x,-3.8,76.3*,305.2,91.9,62.2*,86.0*,107.8*
O=[N+]([O-])c1cc(NS(=O)(=O)c2ccc(Cl)nc2)ccc1Cl,x,x,-1.4,464.7,110.6,x,x,x
CCc1ccc2nc(N(CCCN(C)C)C(=O)c3ccc(S(=O)(=O)N4CCCC4)cc3)sc2c1,x,x,43.6*,262.2,108.0,x,10.3,9.5
O=C(N/N=C/c1ccc(O)c(O)c1O)/C(=C/c1ccc([N+](=O)[O-])cc1)NC(=O)c1ccccc1,5.0,-100.8,40.9*,282.1,91.3,87.3*,32.6*,63.0*
CCOc1ccc(-n2c(SCC(=O)Nc3ccccc3CC)nc3n[nH]c(C)c3c2=N)cc1,-2.0,-3.9,6.4,135.3,x,12.4,x,x
CN(C)c1ccc(/C=C2\c3ccccc3C(=O)N2c2ccccc2)cn1,x,x,x,x,108.2,x,x,x
Cc1cc2nc3c(=O)[nH]c(=S)[nH]c3nc2cc1NC(=O)C(F)(F)F,x,x,+,211.8,91.0,x,184.8*,196.7*

# Assay outcomes from PubChem BioAssay.
